Compound activity as filed in PubChem BioAssay.
SMARCA2 act = SMARCA2 function activation, primary screen; activation, % at 9.1 µM; 370,000 compounds, 1% hits; MG213 cells, MMTV-luciferase reporter, dexamethasone, overnight; in the data active means activation above about 7.8%
NR2E3 ag-1 = activates human photoreceptor nuclear receptor NR2E3; Q9Y5X4; AID 2300; 320,000 compounds, 0.12% hits; inhibition of corepressor binding, % at 4.78 µM; GST-NR2E3/biotin-RetCOR TR-FRET, 1536-well;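 active means percent inhibition above the cutoff of mean plus 3 SD of all tested compounds, set per screening campaign, cut at about 20% in these data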
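system = GST-tagged NR2E3 plus biotinylated RetCOR corepressor | input = 1.35 nM GST-NR2E3 | also added = 7 nM biotin-RetCOR | schedule = 5 h incubation at 4 °C | measured by = TR-FRET with europium anti-GST and streptavidin-D2, 340 nm excitation | read-out = percent loss of FRET ratio relative to control wells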
GalR3 antag = antagonists of human GalR3; O60755; HEK293 GalR3-CNG cAMP membrane potential fluorescence; galR3 body fused to GalR1 C-terminus; inhibition, % at 3 µM; 360,000 compounds, 0.44% hits; AID 651719;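 active means inhibition above the screen-wide average plus 3 SD, cut at about 13% in these data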;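 further: forskolin and galanin both at EC90 stimulate the cells; cAMP rise reported by CNG channel membrane potential dye signal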
NR2E3 ag-2 = agonists of human NR2E3 nuclear receptor; CHO-S Gal4-NCOR/VP16-NR2E3 two-hybrid, luciferase; inhibition of corepressor binding, % at 3.98 µM; 360,000 compounds, 0.35% hits; Q9Y5X4; AID 602229;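 active means inhibition above the mean of all tested compounds plus 3 SD, cut at about 70% in these data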;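 further: higher means lower luciferase signal from less NR2E3 corepressor binding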
COUP-TFII inh = NR2F2 (human) inhibition, primary screen; 370,000 compounds, 0.7% hits; inhibition, % at 8.6 µM; AID 686940; HEK293T NGFI-A luciferase reporter, luminescence; P24468;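 active means inhibition above a per-plate cutoff, mean inhibition of test wells between control levels plus 3 SD, cut at about 38% in these data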;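 further: cells cotransfected with COUP-TFII expression vector driving the NGFI-A reporter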
Target sequence (P24468 whole entry, looked up): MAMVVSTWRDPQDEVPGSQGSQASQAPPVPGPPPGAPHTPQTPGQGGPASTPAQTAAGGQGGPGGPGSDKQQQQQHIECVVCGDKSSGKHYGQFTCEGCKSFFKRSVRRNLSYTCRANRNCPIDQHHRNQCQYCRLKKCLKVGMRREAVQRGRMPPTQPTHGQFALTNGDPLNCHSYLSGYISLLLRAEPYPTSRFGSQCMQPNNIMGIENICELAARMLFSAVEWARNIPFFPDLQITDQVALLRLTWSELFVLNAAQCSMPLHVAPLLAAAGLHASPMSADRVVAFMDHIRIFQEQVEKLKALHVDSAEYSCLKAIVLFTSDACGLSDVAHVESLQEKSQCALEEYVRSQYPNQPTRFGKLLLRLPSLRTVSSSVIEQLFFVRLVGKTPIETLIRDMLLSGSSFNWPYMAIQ
NR2E3 ag conf = NR2E3 agonism confirmed in two-hybrid assay; 2,300 compounds, 51% hits; shares compounds with NR2E3 ag-2; inhibition, % at 3.98 µM; CHO-S mammalian two-hybrid NR2E3-NCOR, luciferase luminescence;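 active means average inhibition above a cutoff equal to the mean inhibition of all tested compounds plus one SD, cut at about 70% in these data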
VP16 counter = reduces GAL4-VP16 reporter signal in NR2E3 counterscreen. shares compounds with NR2E3 ag-2. CHO-S GAL4-VP16 luciferase reporter, luminescence. inhibition, % at 3.98 µM. 2,300 compounds, 29% hits;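 active means mean inhibition above a cutoff equal to the average over all tested compounds plus one standard deviation, cut at about 70% in these data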;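 further: luciferase from a UAS reporter driven by GAL4-VP16 transactivation; higher means less reporter light so more repression of VP16 activity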
A number is an active result; n = inactive; x = no result given. Hits are enriched below; roughly 2.2% of the tested compounds scored in any of these assays.

SMILES	SMARCA2 act	NR2E3 ag-1	GalR3 antag	NR2E3 ag-2	COUP-TFII inh	NR2E3 ag conf	VP16 counter
C/C(=N/NS(=O)(=O)c1ccc(CC(C)C)cc1)c1ccncc1	n	n	n	104	n	n	n
Cc1csc(SCC(=O)Nc2nc3ccccc3s2)n1	n	n	n	n	n	x	x
Cc1onc(-c2ccccc2Cl)c1C(=O)Nc1nc2c(s1)CCCC2	n	n	n	81.9	n	86.5	n
CCOC(=O)c1cnc(SCC(=O)c2ccc(C)cc2)nc1N	n	n	n	n	n	x	x
CC1CC(C)CN(C(=O)CSC2=Nc3ccccc3C3=NC(Cc4c[nH]c5ccccc45)C(=O)N23)C1 (centres undefined)	x	n	x	n	x	x	x
COc1ccc(NC(=O)CN(C)C(=O)c2ccc(N3CCCC3)c([N+](=O)[O-])c2)cc1	n	n	n	n	n	x	x
Cc1cccc(NS(=O)(=O)c2ccc(C3CCCCC3)cc2)c1	n	n	n	70.2	n	93.5	79.1
O=C(OCC#CCSc1nnc(-c2cccc3ncccc23)o1)c1ccc(F)cc1	x	x	x	x	n	x	x
COc1cccc(C(=O)N2CCC(Oc3cccnc3)CC2)c1	n	x	x	x	n	x	x
CC(=O)COc1ccc2cc(-c3ccccc3)c(=O)oc2c1	n	n	n	n	n	x	x
CN(C)c1ccc(Sc2ccc3nc(N)nc(N)c3c2)cc1	n	x	n	75.8	n	n	n
c1ccc(-c2ccc(C3=Nn4c(nnc4-c4ccncc4)SC3)cc2)cc1	n	x	x	x	n	x	x
CCc1[nH]nc(C(=O)N2CCCC(C(=O)c3cccc(C(F)(F)F)c3)C2)c1C (centres undefined)	n	n	n	n	n	n	n
COc1ccccc1NS(=O)(=O)c1ccc2oc(SC(C)C(=O)N3CCNC3=O)nc2c1 (centres undefined)	n	n	n	n	n	n	n
CC(=O)c1c(C)oc2ccc(N(C(C)=O)S(=O)(=O)c3ccc(F)cc3C)cc12	n	n	n	n	n	x	x
Brc1ccc(Cn2nnc(-c3ccc(N4CCOCC4)cc3)n2)cc1	n	x	x	x	n	x	x
O=C(NC(=S)N(CCc1ccccc1)CCc1ccccc1)c1ccco1	n	n	n	n	n	n	n
Cc1ccccc1C(=O)N1CCN(c2ccc(NC(=S)NC(=O)c3cccs3)cc2)CC1	n	n	n	n	n	n	n
Cc1nc2ccccc2c2oc(C(=O)NCCCN3CCCC(C)C3)cc12 (centres undefined)	n	n	n	n	n	x	x
CCN=C1S/C(=C/c2cc(C)n(-c3ccc(Cl)cc3F)c2C)C(=O)N1CC	x	x	x	x	n	x	x
Cc1ccc2[nH]c3c(c2c1)CCCC3NC(=O)CCl (centres undefined)	x	n	x	87.7	x	89.0	72.5
O=C(NCc1ccc(F)c(F)c1)C1C2C=CC3(CN(Cc4ccccc4)C(=O)C13)O2 (centres undefined)	n	x	x	x	n	x	x
Cc1ccc(CS(=O)(=O)c2ncc(Cl)c(C(=O)Nc3nnc(C(C)C)s3)n2)cc1	n	n	n	n	n	n	n
COc1ccccc1CNCC(=O)Nc1ccc(N2CCOCC2)cc1	n	n	n	n	n	x	x
Cc1ccc(NS(=O)(=O)c2ccc(C(=O)N3CCN(S(=O)(=O)c4ccccc4)CC3)cc2)cc1	n	n	n	n	n	n	n
SMILES	SMARCA2 act	NR2E3 ag-1	GalR3 antag	NR2E3 ag-2	COUP-TFII inh	NR2E3 ag conf	VP16 counter
O=C1C=CC2(O[C@H](c3ccccc3)[C@@H](c3ccccc3)O2)[C@H](Sc2ccccc2O)C1	n	x	16	n	87	92	n
COC(=O)[C@H]1C[C@@]2(n3ccc4ccccc43)c3ccccc3N(S(=O)(=O)c3ccccc3)[C@H]2N1C(=O)CNC1CCCCC1	n	x	x	x	n	x	x
COC(=O)c1cccc(N2C(=O)C[C@](Sc3ccc(OC)cc3)(C(=O)N3CCOCC3)[C@H]2c2ccc(OC)cc2)c1	n	x	x	x	n	x	x
CCCc1cc(=O)n2[nH]c(C)c(-c3ccccc3)c2n1	n	n	n	n	n	x	x
CCOc1ccccc1NS(=O)(=O)c1ccc(-c2cnc(C3CC3)o2)cc1	n	n	n	n	n	n	n
C[C@H]1[C@@H](NC(=O)c2ccc(Cl)cc2)CC[C@@]23CCCN2C(=O)CCC[C@@H]13	x	x	x	x	n	x	x
CC(CCc1ccccc1)NC(=S)NC(=O)c1ccco1 (centres undefined)	n	n	n	n	n	x	x
O=C1NC(=O)C(=Cc2ccc(Cl)cc2Cl)S1	n	x	n	n	n	91	n
Cc1ccc(OCCN2CCC2(C)C(=O)NCc2ccc(C(F)(F)F)cc2)cc1 (centres undefined)	n	x	n	n	n	n	n
Cc1cccc(C(=O)Nc2nc3ncccn3c2-c2ccc(F)cc2)c1	n	x	x	x	n	x	x
OC(c1cc(-c2ccc(C(F)(F)F)cc2)nc(C(F)(F)F)c1)C1CCCCN1 (centres undefined)	n	n	n	92.0	n	n	n
Cc1ccc(-c2cnc(C3CC3)o2)cc1S(=O)(=O)Nc1ccccc1	x	n	x	n	x	x	x
COc1ccc(NS(=O)(=O)c2ccc(C(=O)N3CCN(c4ccc(F)cc4)CC3)cc2)cc1	n	x	n	75.2	n	73.8	n
Oc1[nH]c2ccc(Br)cc2c1N=NC(=S)N1CCOCC1	n	n	13	98	n	90	n
NC(=S)N=Nc1c(O)n(CCCl)c2ccc(Cl)cc12	n	n	n	n	n	n	n
CCCOc1ccc(F)cc1-c1cc(C(=O)NCc2ccc(C(F)(F)F)cc2)[nH]n1	x	x	x	n	x	n	n
CCCCCCC12C(=Cc3cc4c(cc31)OCCO4)c1cc(OC)c(OC)cc1C(CC(=O)NCc1ccccc1)N2C(=O)OC (centres undefined)	n	x	n	x	n	x	x
COc1ccccc1NC(=O)CSc1nnnn1-c1ccc2c(c1)OCO2	n	n	n	n	n	n	n
N#Cc1c(N)nc2c3c(sc(=N)c2c1N)NC(=O)CC3c1c(F)cccc1Cl (centres undefined)	n	n	n	n	n	x	x
Nc1c(C(=O)Nc2ccc3c(c2)OCCO3)nnn1Cc1ccc(Cl)cc1	n	n	n	n	n	x	x
O=S(=O)(Nc1ccc(F)cc1Cl)c1ccc(-c2cnc(C3CC3)o2)cc1	n	n	n	70.5	n	n	n
Cn1cc(SCC(=O)Nc2nc3ccccc3s2)c2ccccc21	n	n	n	n	n	n	n
c1coc(CN(Cc2ccco2)c2ncnc3c2oc2ccccc23)c1	x	n	x	n	x	76.7	n
Cc1ccc(NS(=O)(=O)c2ccc3c(c2)NC(=O)CCS3)cc1C	n	n	n	n	n	n	n
CCCCCCCCN1C(=O)[C@@H](CC(=O)N2CCSCC2)C[C@@]2(C(=O)OC)C1=C[C@H](C(C)(C)C)O[C@@H]2C	n	x	n	x	n	x	x
